Results reported in ChEMBL document CHEMBL5303300, “EUbOPEN Chemogenomics Library - Multiplex” (2023).
Several values for one entry are separate records, joined by “and”; a condition that tells them apart may be missing. Equal entries are not always repeated.

Test system: U2OS
Test: Multiplex assay against U2OS
Assay type: toxicity, cell-based
Details: human, number of replicates 2
Method in brief: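 Phenotypes for tubulin, mitochondrial mass and membrane permeability are expressed as per cents of healthy-nucleus cells. Cells were stained live at seeding with Hoechst33342, BioTracker Green Microtubule Cytoskeleton Dye, MitoTracker Red and Annexin V Alexa Fluor 680, then imaged after compound addition on a CQ1 microscope at 37°C and 5% CO2. Machine-learning gating in CellPathfinder separated Hoechst high-intensity objects from normal cells, divided normal cells by nuclear state (healthy, pyknosed, fragmented) and divided pyknosed cells into mitotic or apoptotic.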

[1] = 12 h, 1 µM, compound concentration 1 uM
[2] = 12 h, 10 µM, compound concentration 10 uM
[3] = 24 h, 1 µM, compound concentration 1 uM
[4] = 24 h, 10 µM, compound concentration 10 uM
[5] = 48 h, 1 µM, compound concentration 1 uM
[6] = 48 h, 10 µM, compound concentration 10 uM

## CN(C)[C@H]1CC[C@H](Nc2ncc3ncnc(Nc4ccc(F)c(Cl)c4)c3n2)CC1
[1]
  Population Fragmented Nuclei (%): 46% and 17%
  Population Healthy Nuclei (%): 42% and 68%
  Population Hoechst High Intensity Objects (%): 0%
  Population Membrane Permeable-Phenotype (%): 4% and 1%
  Population Mitochondria Different-Phenotype (%): 4% and 1%
  Population Mitotic Cells (%): 100% and 64%
  Population Normal (%): 100% and 99%
  Population Pyknosed Nuclei (%): 10% and 14%
  Population Tubulin-Different-Phenotype (%): 76% and 89%
[2]
  Population Apoptotic (%): 6% and 13%
  Population Fragmented Nuclei (%): 38% and 27%
  Population Healthy Nuclei (%): 36%
  Population Hoechst High Intensity Objects (%): 9% and 11%
  Population Membrane Permeable-Phenotype (%): 7% and 2%
  Population Mitochondria Different-Phenotype (%): 6% and 1%
  Population Mitotic Cells (%): 93% and 86%
  Population Normal (%): 90% and 88%
  Population Pyknosed Nuclei (%): 25% and 35%
  Population Tubulin-Different-Phenotype (%): 50% and 81%
  Total Cell Count: 197 and 472
[3]
  Population Apoptotic (%): 16% and 47%
  Population Healthy Nuclei (%): 43% and 76%
  Population Hoechst High Intensity Objects (%): 0%
  Population Membrane Permeable-Phenotype (%): 0% and 3%
  Population Mitochondria Different-Phenotype (%): 0% and 1%
  Population Mitotic Cells (%): 83% and 52%
  Population Normal (%): 100% and 99%
  Population Pyknosed Nuclei (%): 9% and 11%
  Population Tubulin-Different-Phenotype (%): 75% and 92%
[4]
  Population Apoptotic (%): 17% and 10%
  Population Fragmented Nuclei (%): 40% and 25%
  Population Healthy Nuclei (%): 33% and 40%
  Population Hoechst High Intensity Objects (%): 14% and 9%
  Population Membrane Permeable-Phenotype (%): 8% and 2%
  Population Mitochondria Different-Phenotype (%): 2% and 0%
  Population Mitotic Cells (%): 82% and 89%
  Population Normal (%): 85% and 90%
  Population Pyknosed Nuclei (%): 26% and 33%
  Population Tubulin-Different-Phenotype (%): 61% and 82%
[5]
  Population Apoptotic (%): 75% and 60%
  Population Healthy Nuclei (%): 39% and 76%
  Population Hoechst High Intensity Objects (%): 0%
  Population Membrane Permeable-Phenotype (%): 3% and 1%
  Population Mitochondria Different-Phenotype (%): 0% and 1%
  Population Mitotic Cells (%): 25% and 39%
  Population Normal (%): 100% and 99%
  Population Pyknosed Nuclei (%): 5% and 8%
  Population Tubulin-Different-Phenotype (%): 71% and 89%
[6]
  Population Apoptotic (%): 18% and 14%
  Population Fragmented Nuclei (%): 36% and 26%
  Population Healthy Nuclei (%): 38% and 47%
  Population Hoechst High Intensity Objects (%): 13% and 10%
  Population Membrane Permeable-Phenotype (%): 9% and 1%
  Population Mitochondria Different-Phenotype (%): 4% and 0%
  Population Mitotic Cells (%): 81% and 85%
  Population Normal (%): 86% and 89%
  Population Pyknosed Nuclei (%): 25%
  Population Tubulin-Different-Phenotype (%): 53% and 79%

## CS(=O)(=O)c1ccc(C(=O)Nc2cccc(COc3ccc(Br)cc3CN3CC[C@@H](O)C3)c2)c(Cl)c1.O=CO
[1]
  Population Apoptotic (%): 60% and 71%
  Population Healthy Nuclei (%): 80%
  Population Hoechst High Intensity Objects (%): 0%
  Population Mitotic Cells (%): 40% and 28%
  Population Normal (%): 100%
  Population Pyknosed Nuclei (%): 9%
[2]
  Population Apoptotic (%): 55% and 54%
  Population Healthy Nuclei (%): 65% and 80%
  Population Hoechst High Intensity Objects (%): 0%
  Population Mitotic Cells (%): 44% and 45%
  Population Normal (%): 100%
  Population Pyknosed Nuclei (%): 20% and 15%
[3]
  Population Apoptotic (%): 54% and 59%
  Population Healthy Nuclei (%): 59% and 86%
  Population Hoechst High Intensity Objects (%): 0%
  Population Mitotic Cells (%): 45% and 40%
  Population Normal (%): 100%
[4]
  Population Apoptotic (%): 60% and 72%
  Population Healthy Nuclei (%): 59% and 65%
  Population Hoechst High Intensity Objects (%): 0%
  Population Mitotic Cells (%): 40% and 27%
  Population Normal (%): 100%
  Population Pyknosed Nuclei (%): 31%
[5]
  Population Apoptotic (%): 60% and 87%
  Population Healthy Nuclei (%): 64% and 82%
  Population Hoechst High Intensity Objects (%): 0%
  Population Normal (%): 100%
  Population Pyknosed Nuclei (%): 15%
[6]
  Population Apoptotic (%): 76% and 88%
  Population Healthy Nuclei (%): 47% and 57%
  Population Hoechst High Intensity Objects (%): 0% and 1%
  Population Mitotic Cells (%): 23% and 11%
  Population Normal (%): 100%
  Population Pyknosed Nuclei (%): 33%

## CC(C)N(CCCCOCC(=O)NS(C)(=O)=O)c1cnc(-c2ccccc2)c(-c2ccccc2)n1 [SELEXIPAG]
[1]
  Population Apoptotic (%): 100% and 38%
  Population Fragmented Nuclei (%): 14% and 4%
  Population Healthy Nuclei (%): 76% and 84%
  Population Hoechst High Intensity Objects (%): 0%
  Population Membrane Permeable-Phenotype (%): 0% and 1%
  Population Mitochondria Different-Phenotype (%): 6% and 0%
  Population Normal (%): 100% and 99%
  Population Pyknosed Nuclei (%): 9% and 11%
  Population Tubulin-Different-Phenotype (%): 81% and 85%
[2]
  Population Apoptotic (%): 33% and 45%
  Population Fragmented Nuclei (%): 11% and 3%
  Population Healthy Nuclei (%): 82% and 88%
  Population Hoechst High Intensity Objects (%): 0%
  Population Membrane Permeable-Phenotype (%): 2% and 1%
  Population Mitochondria Different-Phenotype (%): 0%
  Population Mitotic Cells (%): 66% and 54%
  Population Normal (%): 100% and 99%
  Population Pyknosed Nuclei (%): 6% and 8%
  Population Tubulin-Different-Phenotype (%): 97% and 87%
[3]
  Population Apoptotic (%): 50% and 46%
  Population Fragmented Nuclei (%): 5% and 2%
  Population Healthy Nuclei (%): 88% and 89%
  Population Hoechst High Intensity Objects (%): 0%
  Population Membrane Permeable-Phenotype (%): 3% and 1%
  Population Mitochondria Different-Phenotype (%): 0%
  Population Mitotic Cells (%): 50% and 53%
  Population Normal (%): 100%
  Population Pyknosed Nuclei (%): 5% and 8%
  Population Tubulin-Different-Phenotype (%): 84% and 91%
[4]
  Population Apoptotic (%): 75% and 46%
  Population Healthy Nuclei (%): 73% and 89%
  Population Hoechst High Intensity Objects (%): 0%
  Population Membrane Permeable-Phenotype (%): 0% and 1%
  Population Mitochondria Different-Phenotype (%): 0%
  Population Mitotic Cells (%): 25% and 53%
  Population Normal (%): 100% and 99%
  Population Pyknosed Nuclei (%): 6%
  Population Tubulin-Different-Phenotype (%): 100% and 94%
[5]
  Population Apoptotic (%): 22% and 50%
  Population Healthy Nuclei (%): 67% and 94%
  Population Hoechst High Intensity Objects (%): 0%
  Population Membrane Permeable-Phenotype (%): 0% and 1%
  Population Mitochondria Different-Phenotype (%): 0%
  Population Mitotic Cells (%): 77% and 50%
  Population Normal (%): 100%
  Population Tubulin-Different-Phenotype (%): 85% and 93%
[6]
  Population Apoptotic (%): 36% and 56%
  Population Fragmented Nuclei (%): 6% and 4%
  Population Healthy Nuclei (%): 83% and 90%
  Population Hoechst High Intensity Objects (%): 0%
  Population Membrane Permeable-Phenotype (%): 1%
  Population Mitochondria Different-Phenotype (%): 0%
  Population Mitotic Cells (%): 63% and 43%
  Population Normal (%): 100% and 99%
  Population Pyknosed Nuclei (%): 9% and 4%
  Population Tubulin-Different-Phenotype (%): 97% and 94%

## COc1ccc(-c2cc3c(C)nc(N)nc3n([C@H]3CC[C@H](OCCO)CC3)c2=O)cn1 [PF-04691502]
[1]
  Population Apoptotic (%): 50% and 76%
  Population Healthy Nuclei (%): 57% and 78%
  Population Hoechst High Intensity Objects (%): 0%
  Population Membrane Permeable-Phenotype (%): 10% and 2%
  Population Mitochondria Different-Phenotype (%): 0% and 1%
  Population Mitotic Cells (%): 50% and 23%
  Population Normal (%): 100%
  Population Pyknosed Nuclei (%): 6% and 12%
  Population Tubulin-Different-Phenotype (%): 84% and 83%
[2]
  Population Apoptotic (%): 88% and 83%
  Population Fragmented Nuclei (%): 25% and 13%
  Population Healthy Nuclei (%): 46% and 54%
  Population Hoechst High Intensity Objects (%): 3% and 2%
  Population Membrane Permeable-Phenotype (%): 0% and 7%
  Population Mitochondria Different-Phenotype (%): 0% and 3%
  Population Mitotic Cells (%): 11% and 16%
  Population Normal (%): 96% and 97%
  Population Pyknosed Nuclei (%): 28% and 32%
  Population Tubulin-Different-Phenotype (%): 80% and 50%
[3]
  Population Apoptotic (%): 60% and 76%
  Population Fragmented Nuclei (%): 19% and 10%
  Population Healthy Nuclei (%): 66% and 75%
  Population Hoechst High Intensity Objects (%): 0%
  Population Membrane Permeable-Phenotype (%): 0% and 2%
  Population Mitochondria Different-Phenotype (%): 0% and 1%
  Population Mitotic Cells (%): 40% and 23%
  Population Normal (%): 100% and 99%
  Population Pyknosed Nuclei (%): 13% and 14%
  Population Tubulin-Different-Phenotype (%): 91% and 84%
[4]
  Population Apoptotic (%): 84% and 69%
  Population Fragmented Nuclei (%): 12% and 17%
  Population Healthy Nuclei (%): 46% and 50%
  Population Hoechst High Intensity Objects (%): 2%
  Population Membrane Permeable-Phenotype (%): 20% and 40%
  Population Mitochondria Different-Phenotype (%): 7% and 15%
  Population Mitotic Cells (%): 15% and 30%
  Population Normal (%): 97%
  Population Pyknosed Nuclei (%): 41% and 32%
  Population Tubulin-Different-Phenotype (%): 59% and 65%
[5]
  Population Apoptotic (%): 80% and 82%
  Population Fragmented Nuclei (%): 10% and 8%
  Population Healthy Nuclei (%): 80% and 69%
  Population Hoechst High Intensity Objects (%): 0%
  Population Membrane Permeable-Phenotype (%): 7% and 5%
  Population Mitochondria Different-Phenotype (%): 5% and 4%
  Population Mitotic Cells (%): 20% and 17%
  Population Normal (%): 100% and 99%
  Population Pyknosed Nuclei (%): 10% and 21%
  Population Tubulin-Different-Phenotype (%): 82% and 85%
[6]
  Population Apoptotic (%): 66% and 85%
  Population Fragmented Nuclei (%): 19% and 10%
  Population Healthy Nuclei (%): 22% and 26%
  Population Hoechst High Intensity Objects (%): 0% and 4%
  Population Membrane Permeable-Phenotype (%): 62% and 35%
  Population Mitochondria Different-Phenotype (%): 37% and 18%
  Population Mitotic Cells (%): 33% and 14%
  Population Normal (%): 100% and 95%
  Population Pyknosed Nuclei (%): 58% and 63%
  Population Tubulin-Different-Phenotype (%): 87% and 70%
